pPAFAH inh – pPAFAH (human) enzyme inhibition | Q13093 | recombinant pPAFAH, FP-rhodamine probe fluorescence polarization | inhibition, % at 3.39 µM | 330,000 tested, 1.5% active;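 active = inhibition above the mean inhibition across the screen plus 3 SD, cut at about 25% in these data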;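 also: inhibitors block binding of the rhodamine activity-based probe so polarization drops; 0% = enzyme with DMSO and 100% = wells lacking pPAFAH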
Target sequence (Q13093 whole entry, looked up): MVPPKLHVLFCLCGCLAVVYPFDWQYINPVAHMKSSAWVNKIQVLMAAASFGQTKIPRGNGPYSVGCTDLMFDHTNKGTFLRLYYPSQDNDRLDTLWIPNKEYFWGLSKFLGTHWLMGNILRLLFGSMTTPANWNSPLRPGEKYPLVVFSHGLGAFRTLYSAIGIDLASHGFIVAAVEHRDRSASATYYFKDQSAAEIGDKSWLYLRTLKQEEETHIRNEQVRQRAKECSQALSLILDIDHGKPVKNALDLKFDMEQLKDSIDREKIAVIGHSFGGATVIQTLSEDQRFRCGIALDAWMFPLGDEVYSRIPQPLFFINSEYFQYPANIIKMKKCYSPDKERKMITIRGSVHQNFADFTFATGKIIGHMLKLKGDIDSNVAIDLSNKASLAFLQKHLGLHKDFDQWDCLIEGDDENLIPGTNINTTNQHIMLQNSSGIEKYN
UCH37 inh – blocks the human deubiquitinase UCH37; 330,000 tested, 0.33% active; Q9Y5K5; inhibition, % (test concentration not listed); purified proteasome/UCH37, Ub-AMC cleavage fluorescence;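 active = mean inhibition over replicate wells above about 20%, limit read from the data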;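 also: 0% = compound-free wells with enzyme and 100% = wells lacking proteasome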
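Material: human UCH37 enzyme supplied as purified proteasome complex / Amount: 0.15 nM proteasome as dispensed / Buffer or medium: pH 7.4 Tris-HCl (50 mM) with ovalbumin, ATP-MgCl2, DTT / Times: preincubation 30 min, reaction 25 min, room temperature / Technique: AMC fluorescence from Ub-AMC cleavage, excitation 355 nm, emission 460 nm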
PAFAH2 inh – PAFAH2 (human) inhibition; AID 492956; 340,000 tested, 0.99% active; inhibition, % at 3.39 µM; Q99487; recombinant PAFAH2, FP-rhodamine activity probe, fluorescence polarization;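 active = inhibition above the mean over all tested compounds plus 3 SD, cut at about 30% in these data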;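 also: inhibitors block probe labeling of enzyme so polarization drops; 0% = enzyme with DMSO and 100% = wells lacking PAFAH2 protein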
PAFAH1B2 FP inh – PAFAH1B2 (human) inhibition | P68402 | recombinant PAFAH1B2, FP-rhodamine activity probe, fluorescence polarization | inhibition, % at 3.39 µM | 340,000 tested, 1.2% active | AID 492953;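 active = inhibition above the mean of all tested compounds plus 3 SD, cut at about 24% in these data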;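 also: 0% = enzyme with DMSO and 100% = wells lacking PAFAH1B2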
PAFAH1B3 FP inh – blocks human PAF acetylhydrolase 1B catalytic subunit 3. AID 492972. 340,000 tested, 0.28% active. inhibition, % at 3.39 µM. recombinant PAFAH1B3, FP-rhodamine probe, fluorescence polarization;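 active = inhibition above the screen-wide average of all tested compounds plus 3 SD, cut at about 25% in these data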;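 also: 0% = enzyme with DMSO only and 100% = wells lacking PAFAH1B3 protein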
GRIN3A LBD mod – NR3A (human) ligand-binding domain modulation | NR3A LBD differential scanning fluorimetry, Tm shift; 0% = protein alone, 100% = glycine-bound protein | Tm shift relative to glycine control, % at 25 µM | 340,000 tested, 2.5% active;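 active = melting temperature shift of at least 10% of the positive control shift, at one fixed dose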
* marks the source's active call; other numbers are inactive results. Most compounds without a hit are left out; they make up all but 4.8% or so of the library.

How did Nc1nn2c(-c3ccccc3)cc(=O)[nH]c2c1N=Nc1ccc(O)cc1 do in these assays?
pPAFAH inh: 27.4*; UCH37 inh: 9.7; PAFAH2 inh: 29.1; PAFAH1B2 FP inh: 13.9; PAFAH1B3 FP inh: 16.2; GRIN3A LBD mod: 26.9*

Results for CCCc1c(O)nc(SC2CC(=O)N(c3ccc(C)c(Cl)c3)C2=O)[nH]c1=O (stereo not given) ?
pPAFAH inh: 7.4; UCH37 inh: -0.4; GRIN3A LBD mod: 1.0

Results for Cc1ccc(NC(=O)Nc2cccc([N+](=O)[O-])c2)cc1F ?
pPAFAH inh: -4.0; UCH37 inh: 3.6; PAFAH2 inh: -5.1; PAFAH1B2 FP inh: -10.7; PAFAH1B3 FP inh: -5.9; GRIN3A LBD mod: 34.1*

What do the screens show for `CCn1c(SCC(=O)NN=Cc2c[nH]c3ccccc23)nnc1-c1ccc(C)cc1`?
UCH37 inh: 3.6

Results for CC(C)C[C@H](NC(=O)C1(c2ccccc2)CCN(C(=O)[C@H]2CSCN2C(=O)OC(C)(C)C)CC1)C(=O)O ?
pPAFAH inh: -3.2; UCH37 inh: 1.3; PAFAH2 inh: 0.1; PAFAH1B2 FP inh: -0.7; PAFAH1B3 FP inh: -4.1; GRIN3A LBD mod: 14.4*

What do the screens show for `Cc1ccc(OCCOC(=O)C2CCN(S(=O)(=O)c3ccc(C)c(C)c3)CC2)cc1`?
pPAFAH inh: 4.7; UCH37 inh: 3.2; PAFAH2 inh: 8.9; PAFAH1B2 FP inh: 7.4; PAFAH1B3 FP inh: 9.9; GRIN3A LBD mod: 1.8

Results for O=C(NCC1CCCO1)C(=O)NN=Cc1c(F)cccc1Cl (stereo not given) ?
UCH37 inh: 3.2

Results for CCN1CC(CN(C)Cc2nc(-c3ccc(C(F)(F)F)cc3)oc2C)CC1=O (stereo not given) ?
pPAFAH inh: 29.9*; UCH37 inh: -4.2; PAFAH2 inh: 3.8; PAFAH1B2 FP inh: 2.8; PAFAH1B3 FP inh: 6.2; GRIN3A LBD mod: 0.4

What do the screens show for `O=C(NNS(=O)(=O)c1ccc(Br)cc1)c1ccccc1-n1cccc1`?
pPAFAH inh: -0.6; UCH37 inh: 5.3; PAFAH2 inh: 3.1; PAFAH1B2 FP inh: 29.4*; PAFAH1B3 FP inh: 8.4; GRIN3A LBD mod: 0.3

How did O=C(NC(=S)Nc1cccc(S(=O)(=O)NC2=NCCC2)c1)c1cc(-c2ccco2)nc2ccccc12 do in these assays?
pPAFAH inh: 20.1; UCH37 inh: -72.9; PAFAH2 inh: 2.9; PAFAH1B2 FP inh: -2.6; PAFAH1B3 FP inh: 3.0; GRIN3A LBD mod: -0.2

How did CC(C(=O)Nc1cccnc1)N1C(=O)c2ccccc2C1=O (stereo not given) do in these assays?
pPAFAH inh: -0.1; UCH37 inh: 4.2; PAFAH2 inh: 12.6; PAFAH1B2 FP inh: 2.1; PAFAH1B3 FP inh: 2.6; GRIN3A LBD mod: -0.6

Results for O=C(O/N=C/c1ccc(Br)cc1)c1ccc(F)cc1 ?
pPAFAH inh: -1.6; PAFAH2 inh: 66.6*; PAFAH1B2 FP inh: 45.4*; PAFAH1B3 FP inh: 2.1; GRIN3A LBD mod: 2.5

Results for CC(CC1CC(C)(C)OC1=O)C(=O)Nc1nncs1 (stereo not given) ?
pPAFAH inh: 3.7; UCH37 inh: 2.2; PAFAH2 inh: -2.7; PAFAH1B2 FP inh: -0.8; PAFAH1B3 FP inh: 5.8; GRIN3A LBD mod: -1.0

How did CC(CC(=O)Nc1ccccc1C(F)(F)F)=NNC(=O)c1cnccn1 do in these assays?
UCH37 inh: -2.3

What do the screens show for `CC(=NNc1ccc([N+](=O)[O-])cc1)c1ccc(C#N)cc1`?
UCH37 inh: 5.3

Results for C(=NN(Cc1ccccc1)c1ccccc1)c1cccnc1 ?
UCH37 inh: 3.2

What do the screens show for `O=c1[nH]c(/C=C/c2ccccc2F)nc2ccccc12`?
UCH37 inh: -58.5; PAFAH2 inh: 6.1; PAFAH1B2 FP inh: -2.0; PAFAH1B3 FP inh: -1.1; GRIN3A LBD mod: 38.5*

How did COc1ccc(C2c3sc(=O)[nH]c3SC3C4CCC(C4)C23)cc1 (stereo not given) do in these assays?
pPAFAH inh: 4.5; UCH37 inh: 6.5; PAFAH2 inh: 7.5; PAFAH1B2 FP inh: 5.3; PAFAH1B3 FP inh: 8.9; GRIN3A LBD mod: -1.8

What do the screens show for `N/C(=N\OC(=O)c1ccc(Cl)cc1Cl)c1ccc(Cl)cc1`?
pPAFAH inh: -4.2; UCH37 inh: -4.3; PAFAH2 inh: -22.2; PAFAH1B2 FP inh: 36.9*; PAFAH1B3 FP inh: 7.0; GRIN3A LBD mod: 17.9*

Results for Cn1c(=O)c2[nH]c(-c3ccccc3Cl)c(O)c2n(C)c1=O ?
pPAFAH inh: 1.9; UCH37 inh: 0.6; PAFAH2 inh: -10.3; PAFAH1B2 FP inh: 2.1; PAFAH1B3 FP inh: 0.8; GRIN3A LBD mod: 0.7

Assay outcomes deposited in PubChem BioAssay by several laboratories.
